Measured values taken from ChEMBL document CHEMBL3784967, “7-Substituted umbelliferone derivatives as androgen receptor antagonists for the potential treatment of prostate and breast cancer” (Bioorg Med Chem Lett, 2016).

Experiments:
MCF7 = assay: Antiproliferative activity against human MCF7 cells after 96 hrs by Oncotest monolayer assay; type: functional, cell-based
Procedure, shortened: (§1)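 Cells from exponential-phase cultures seeded at 8000-12,000 cells/well, left 24 h to recover, then given compound at 10 concentrations in half-log steps up to 100 µM, in triplicate. After 96 h total exposure, wells were PBS-washed and stained with 7 µg/ml propidium iodide plus 0.1% Triton X-100 for 1-2 h at room temperature. Fluorescence (ex 530/em 620 nm) was read. Absolute IC50 was obtained by non-linear regression.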

CWR22R [1] = assay: Antiproliferative activity against human 22Rv1 cells after 96 hrs by Oncotest monolayer assay; type: functional, cell-based; procedure, shortened: as §1
Androgen receptor = biological target: T1, Androgen receptor (Homo sapiens, UniProt P10275); assay: Antagonist activity against androgen receptor (unknown origin)
T1 sequence (P10275 whole entry): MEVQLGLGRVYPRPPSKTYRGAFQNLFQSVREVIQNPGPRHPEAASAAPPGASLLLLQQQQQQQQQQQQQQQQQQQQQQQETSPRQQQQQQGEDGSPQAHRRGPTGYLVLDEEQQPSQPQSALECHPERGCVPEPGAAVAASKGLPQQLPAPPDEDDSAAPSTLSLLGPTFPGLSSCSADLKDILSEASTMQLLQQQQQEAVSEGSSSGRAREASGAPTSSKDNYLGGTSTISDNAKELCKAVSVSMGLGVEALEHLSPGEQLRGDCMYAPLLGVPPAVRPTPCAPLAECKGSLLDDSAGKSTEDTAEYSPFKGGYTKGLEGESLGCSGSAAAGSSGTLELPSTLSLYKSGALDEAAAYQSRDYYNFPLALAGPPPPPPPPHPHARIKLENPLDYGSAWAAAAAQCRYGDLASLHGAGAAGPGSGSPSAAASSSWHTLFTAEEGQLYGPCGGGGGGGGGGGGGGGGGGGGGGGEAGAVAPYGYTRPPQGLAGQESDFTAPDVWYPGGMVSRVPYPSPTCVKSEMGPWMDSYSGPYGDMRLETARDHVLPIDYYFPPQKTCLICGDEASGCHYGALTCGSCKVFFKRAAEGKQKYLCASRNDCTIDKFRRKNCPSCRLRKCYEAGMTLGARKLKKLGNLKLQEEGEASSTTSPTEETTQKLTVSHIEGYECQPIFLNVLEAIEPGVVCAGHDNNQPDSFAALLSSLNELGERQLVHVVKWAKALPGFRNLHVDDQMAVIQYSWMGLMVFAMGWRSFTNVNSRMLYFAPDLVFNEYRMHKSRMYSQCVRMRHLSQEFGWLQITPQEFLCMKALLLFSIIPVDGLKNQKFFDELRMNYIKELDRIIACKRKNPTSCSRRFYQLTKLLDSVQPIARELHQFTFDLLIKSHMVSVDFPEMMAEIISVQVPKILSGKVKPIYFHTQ

CWR22R [2] = assay: Potency index, ratio IC50 of bicalutamide to IC50 of compound for antiproliferative activity against human 22Rv1 cells; type: functional
CWR22R [3] = assay: Potency index, ratio IC50 of enzalutamide to IC50 of compound for antiproliferative activity against human 22Rv1 cells; type: functional
[4] = Homo sapiens, MCF7, 96 h, read-out: IC50
[5] = Homo sapiens, 22Rv1, 96 h, read-out: IC50

Structure (SMILES) | IC50 (MCF7; [4]) [µM] | IC50 (CWR22R [1]; [5]) [µM] | IC50 (Androgen receptor) | IC50 (MCF7; mcf7) | IC50 (CWR22R [1]; cwr22r) | other results
Cc1cc(=O)oc2cc(OCC(=O)c3ccc(C#N)cc3)ccc12 | > 100 | > 100 | Not Active | – | – | –
Cc1cc(=O)oc2cc(OCC(=O)c3ccc4c(c3)OCCCO4)ccc12 | > 100 | > 100 | Not Active | – | – | –
COc1cccc(C(=O)COc2ccc3c(C)cc(=O)oc3c2)c1 | 2.21 | 8.41 | – | – | – | –
O=C(COc1ccc2c(C(F)(F)F)cc(=O)oc2c1)c1ccc(C(F)(F)F)cc1 | – | – | Not Active | Not Active | Not Active | –
CC(C)(C)c1ccc(C(=O)COc2ccc3c(C(F)(F)F)cc(=O)oc3c2)cc1 | – | – | Not Active | Not Active | Not Active | –
Cc1cc(=O)oc2cc(OC(C)C(=O)c3ccccc3)ccc12 (configuration not stated) | – | – | – | – | – | IC50 (Androgen receptor; read-out: IC50): 5.09 µM
N#Cc1ccc(C(=O)COc2ccc3c(C(F)(F)F)cc(=O)oc3c2)cc1 | – | – | Not Active | Not Active | Not Active | –
O=C(COc1ccc2c(C(F)(F)F)cc(=O)oc2c1)c1ccc(F)cc1 | – | – | Not Active | Not Active | Not Active | –
Cc1cc(=O)oc2cc(OCC(=O)c3ccc(C(C)(C)C)cc3)ccc12 | 20.7 | 22.3 | – | – | – | Ratio IC50 (CWR22R [2]): 2
O=C(COc1ccc2c(C(F)(F)F)cc(=O)oc2c1)c1cccc(C(F)(F)F)c1 | – | – | Not Active | Not Active | Not Active | –
O=C(COc1ccc2c(C(F)(F)F)cc(=O)oc2c1)c1ccccc1C(F)(F)F | – | – | Not Active | Not Active | Not Active | –
Cc1cc(=O)oc2cc(OCC(=O)c3ccc4ccccc4c3)ccc12 | > 100 | > 100 | Not Active | – | – | –
Cc1cc(=O)oc2cc(OCC(=O)C(C)(C)C)ccc12 | – | – | – | – | – | IC50 (Androgen receptor; read-out: IC50): 3.76 µM
Cc1cc(=O)oc2cc(OCC(=O)c3cc(C(F)(F)F)cc(C(F)(F)F)c3)ccc12 | 0.47 | 0.93 | – | – | – | Ratio IC50 (CWR22R [2]): 50; Ratio IC50 (CWR22R [3]): > 30
Cc1cc(=O)oc2cc(OCC(=O)c3ccccc3C(F)(F)F)ccc12 | 43.2 | 20.4 | – | – | – | Ratio IC50 (CWR22R [2]): 2
CC(C)(C)C(=O)COc1ccc2c(C(F)(F)F)cc(=O)oc2c1 | – | – | Not Active | Not Active | Not Active | –
Cc1cc(=O)oc2cc(OCC(=O)c3cccc(C(F)(F)F)c3)ccc12 | 38.4 | > 100 | Not Active | – | – | –

Structure (SMILES) | IC50 (MCF7; [4]) [µM] | IC50 (CWR22R [1]; [5]) [µM] | IC50 (Androgen receptor) | IC50 (MCF7; mcf7) | IC50 (CWR22R [1]; cwr22r) | other results
O=C(COc1ccc2c(C(F)(F)F)cc(=O)oc2c1)c1cc(C(F)(F)F)cc(C(F)(F)F)c1 | – | – | Not Active | Not Active | Not Active | –
Cc1ccc(C(=O)COc2ccc3c(C)cc(=O)oc3c2)cc1 | > 100 | > 100 | Not Active | – | – | –
O=C(COc1ccc2c(C(F)(F)F)cc(=O)oc2c1)c1ccccc1 | – | – | Not Active | Not Active | Not Active | –
Cc1cc(=O)oc2cc(OCC(=O)c3ccccc3)ccc12 | > 100 | > 100 | Not Active | – | – | –
Cc1ccc(C(=O)COc2ccc3c(C(F)(F)F)cc(=O)oc3c2)cc1 | – | – | Not Active | Not Active | Not Active | –
COc1ccc(C(=O)COc2ccc3c(C(F)(F)F)cc(=O)oc3c2)cc1 | – | – | Not Active | Not Active | Not Active | –
O=C(COc1ccc2c(C(F)(F)F)cc(=O)oc2c1)c1ccc(OC(F)(F)F)cc1 | – | – | Not Active | Not Active | Not Active | –
Cc1cc(=O)oc2cc(OCC(=O)c3ccc(C(F)(F)F)cc3)ccc12 | > 100 | > 100 | Not Active | – | – | –
COc1ccc(C(=O)COc2ccc3c(C)cc(=O)oc3c2)cc1 | > 100 | > 100 | Not Active | – | – | –
CNC(=O)c1ccc(N2C(=S)N(c3ccc(C#N)c(C(F)(F)F)c3)C(=O)C2(C)C)cc1F [ENZALUTAMIDE] | – | 31.8 | – | – | – | –
O=C(COc1ccc2c(C(F)(F)F)cc(=O)oc2c1)c1ccc2c(c1)OCCCO2 | – | – | Not Active | Not Active | Not Active | –
COc1cccc(C(=O)COc2ccc3c(C(F)(F)F)cc(=O)oc3c2)c1 | – | – | Not Active | Not Active | Not Active | –
CCOC(=O)C(CC)Oc1ccc2c(C)cc(=O)oc2c1 (configuration not stated) | – | – | – | – | – | IC50 (Androgen receptor; read-out: IC50): 5 µM
Cc1cc(=O)oc2cc(OCC(=O)c3ccc(OC(F)(F)F)cc3)ccc12 | > 100 | > 100 | Not Active | – | – | –
CC(O)(CS(=O)(=O)c1ccc(F)cc1)C(=O)Nc1ccc(C#N)c(C(F)(F)F)c1 (configuration not stated) [BICALUTAMIDE] | – | 46.2 | – | – | – | –
O=C(COc1ccc2c(C(F)(F)F)cc(=O)oc2c1)c1ccc2ccccc2c1 | – | – | Not Active | Not Active | Not Active | –
Cc1cc(=O)oc2cc(OCC(=O)c3ccc(F)cc3)ccc12 | > 100 | > 100 | Not Active | – | – | –
